Source: ChEMBL document CHEMBL5096172, “Tricyclic Triazoles as σ1 Receptor Antagonists for Treating Pain” (J Med Chem, 2021)

What was measured:
[1] = Clearance in CD-1 mouse at 10 mg/kg, po by HPLC-MS/MS analysis relative to liver blood flow; type: ADME, organism-based; conditions: in vivo
In short: (§1)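 Male Wistar rats (250−300 g, groups of 2) or male CD1 mice (25−30 g, groups of 16) dosed 10 mg/kg orally in 0.5% HPMC or 1 mg/kg iv in saline. Blood taken over time from saphenous vein or by intracardiac puncture into heparin tubes. Plasma spun at 4 °C, stored −80 °C, assayed by HPLC−MS/MS after protein precipitation. Noncompartmental analysis.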

[2] = Clearance in wistar rat at 10 mg/kg, po by HPLC-MS/MS analysis relative to liver blood flow; type: ADME, organism-based; conditions: in vivo; in short: as §1

CL [1]: 65%
CL [2]: 109%
SMILES: Cc1cc(OCCN2CCOCC2)nn1-c1ccc2ccccc2c1
